Assay results reported in ChEMBL document CHEMBL4350955, “Novel Chemical Series of 5-Lipoxygenase-Activating Protein Inhibitors for Treatment of Coronary Artery Disease” (J Med Chem, 2019).
In brackets after ≈: the same amount, converted by molar mass.

Assays:
[1] = molecular target: T1, Arachidonate 5-lipoxygenase-activating protein (Homo sapiens, UniProt P20292); assay: Inhibition of [3H]MK0591 binding to human FLAP expressed in […] cell membranes measured after 60 to 80 mins by scintillation counting method
T1 sequence (P20292 whole entry): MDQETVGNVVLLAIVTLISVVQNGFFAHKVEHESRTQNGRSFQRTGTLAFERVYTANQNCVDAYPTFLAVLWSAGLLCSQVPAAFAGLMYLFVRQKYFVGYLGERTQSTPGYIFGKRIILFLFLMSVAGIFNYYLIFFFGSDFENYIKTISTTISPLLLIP

[2] = Intrinsic clearance in cryopreserved human hepatocytes assessed as per million cells at 1 uM measured up to 60 mins by LC-MS/MS analysis; type: ADME, cell-based, Hepatocyte; settings: read-out: CLH
[3] = Distribution coefficient between octanol and sodium phosphate buffer, logD of the compound in pH 7.4 buffer by LC-MS/MS-based shake flask method
[4] = molecular target: CYP450 (Homo sapiens, UniProt P04798+P05177+P05181+P08684+P10632+P10635+P11509+P11712+P13584+P20813+P20815+P20853+P24462+P24903+P33260+P33261+P51589+P78329+P98187+Q02928+Q08477+Q16678+Q16696+Q5TCH4+Q6VVX0+Q7Z449+Q8TAV3+Q96SQ9+Q9HB55); assay: Inhibition of CYP450 assessed as maximum reduction in metabolite formation using coumarin based substrate by fluorescence assay; type: ADME, protein assay; settings: probe coumarin based substrate
[5] = molecular target: T1, Arachidonate 5-lipoxygenase-activating protein; assay: (§1) Inhibition of FLAP in human whole blood assessed as reduction in calcium ionophore-stimulated LTB4 production preincubated for 30 mins followed by calcium ionophore stimulation and measured after 20 mins by EIA; type: tissue-based
[6] = molecular target: Voltage-gated inwardly rectifying potassium channel KCNH2 (Homo sapiens, UniProt Q12809); assay: Inhibition of human ERG by high-throughput electrophysiology assay
[7] = Apparent permeability across apical to basolateral side in human Caco2 cells; settings: Caco-2
[8] = physchem; settings: phosphate buffer, pH 7.4
[9] = molecular target: T2, Arachidonate 5-lipoxygenase-activating protein (Homo sapiens) (UniProt P20292); assay: as §1; type: tissue-based
T2 sequence (whole entry): T1 sequence (P20292 whole entry)

[10] = molecular target: Cytochrome P450 2C9 (Homo sapiens, UniProt P11712); assay: Inhibition of recombinant human CYP2C9 expressed in Escherichia coli assessed as maximum reduction in metabolite formation using coumarin based substrate by fluorescence assay; type: ADME
[11] = Metabolic stability in human hepatocytes assessed as parent compound remaining; type: ADME, cell-based, Hepatocyte
[12] = molecular target: Cytochrome P450 3A4 (Homo sapiens, UniProt P08684); assay: Inhibition of recombinant human CYP3A4 expressed in Escherichia coli assessed as maximum reduction in metabolite formation using coumarin based substrate by fluorescence assay
[13] = molecular target: hERG (KCNH2) (Homo sapiens, UniProt Q12809); assay: Inhibition of human ERG at 10 uM high-throughput electrophysiology assay relative to control
[14] = molecular target: T2, Arachidonate 5-lipoxygenase-activating protein (Homo sapiens); assay: (§2) Inhibition of FLAP in human whole blood assessed as reduction in calcium ionophore-stimulated LTB4 production preincubated for 4 hrs followed by calcium ionophore stimulation and measured after 20 mins by EIA; type: tissue-based
[15] = molecular target: T1, Arachidonate 5-lipoxygenase-activating protein; assay: as §2; type: tissue-based
[16] = Half-life in po or iv dosed Sprague-Dawley rat; type: ADME, organism-based; settings: in vivo
[17] = Protein binding in Sprague-Dawley rat plasma assessed as unbound fraction by LC-MS based equilibrium dialysis analysis; type: ADME, cell-free
[18] = Volume of distribution at steady state in po or iv dosed Sprague-Dawley rat; type: ADME, organism-based; settings: in vivo, read-out: Vdss
[19] = Clearance in po or iv dosed Sprague-Dawley rat; type: ADME, organism-based; settings: in vivo
[20] = Protein binding in human plasma assessed as unbound fraction by LC-MS based equilibrium dialysis analysis; type: ADME, cell-free
[21] = Bioavailability in po dosed Sprague-Dawley rat; type: ADME, organism-based; settings: in vivo
[22] = Genotoxicity in Salmonella typhimurium by Ames test; type: toxicity; settings: salmonella enterica subsp. enterica serovar typhimurium
Procedure, shortened: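 Two-strain Salmonella Ames test, with and without metabolic activation by rat liver S9 fraction; applied to amino pyrazole building blocks present in the series.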

Sequence of Cytochrome P450 2C9 (P11712 whole entry): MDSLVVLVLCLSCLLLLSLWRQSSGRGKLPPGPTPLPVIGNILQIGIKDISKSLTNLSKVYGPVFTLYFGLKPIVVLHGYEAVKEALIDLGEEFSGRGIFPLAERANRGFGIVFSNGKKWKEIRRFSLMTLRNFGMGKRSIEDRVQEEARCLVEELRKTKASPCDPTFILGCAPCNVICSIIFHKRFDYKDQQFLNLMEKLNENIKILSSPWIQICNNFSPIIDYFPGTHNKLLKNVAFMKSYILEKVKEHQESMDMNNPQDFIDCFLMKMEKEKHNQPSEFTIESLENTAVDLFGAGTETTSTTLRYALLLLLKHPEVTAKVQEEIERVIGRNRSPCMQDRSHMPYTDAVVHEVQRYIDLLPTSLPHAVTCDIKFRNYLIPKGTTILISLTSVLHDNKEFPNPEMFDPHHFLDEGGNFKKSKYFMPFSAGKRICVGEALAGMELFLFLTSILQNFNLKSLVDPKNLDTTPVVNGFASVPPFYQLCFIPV
Sequence of Cytochrome P450 3A4 (P08684 whole entry): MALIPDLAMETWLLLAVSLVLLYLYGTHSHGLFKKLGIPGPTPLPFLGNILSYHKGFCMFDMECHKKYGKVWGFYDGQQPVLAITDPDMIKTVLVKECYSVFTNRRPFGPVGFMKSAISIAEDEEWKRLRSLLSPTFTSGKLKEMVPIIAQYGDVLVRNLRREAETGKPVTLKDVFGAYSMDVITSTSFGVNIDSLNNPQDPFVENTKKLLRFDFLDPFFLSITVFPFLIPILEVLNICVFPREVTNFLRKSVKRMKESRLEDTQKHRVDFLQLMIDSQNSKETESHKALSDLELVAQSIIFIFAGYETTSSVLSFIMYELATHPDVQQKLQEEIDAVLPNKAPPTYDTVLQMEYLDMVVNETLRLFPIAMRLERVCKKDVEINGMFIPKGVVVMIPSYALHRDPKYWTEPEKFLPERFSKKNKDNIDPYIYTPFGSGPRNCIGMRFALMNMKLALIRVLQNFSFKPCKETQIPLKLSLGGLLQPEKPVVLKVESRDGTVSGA
Sequence of Voltage-gated inwardly rectifying potassium channel KCNH2 (Q12809 whole entry): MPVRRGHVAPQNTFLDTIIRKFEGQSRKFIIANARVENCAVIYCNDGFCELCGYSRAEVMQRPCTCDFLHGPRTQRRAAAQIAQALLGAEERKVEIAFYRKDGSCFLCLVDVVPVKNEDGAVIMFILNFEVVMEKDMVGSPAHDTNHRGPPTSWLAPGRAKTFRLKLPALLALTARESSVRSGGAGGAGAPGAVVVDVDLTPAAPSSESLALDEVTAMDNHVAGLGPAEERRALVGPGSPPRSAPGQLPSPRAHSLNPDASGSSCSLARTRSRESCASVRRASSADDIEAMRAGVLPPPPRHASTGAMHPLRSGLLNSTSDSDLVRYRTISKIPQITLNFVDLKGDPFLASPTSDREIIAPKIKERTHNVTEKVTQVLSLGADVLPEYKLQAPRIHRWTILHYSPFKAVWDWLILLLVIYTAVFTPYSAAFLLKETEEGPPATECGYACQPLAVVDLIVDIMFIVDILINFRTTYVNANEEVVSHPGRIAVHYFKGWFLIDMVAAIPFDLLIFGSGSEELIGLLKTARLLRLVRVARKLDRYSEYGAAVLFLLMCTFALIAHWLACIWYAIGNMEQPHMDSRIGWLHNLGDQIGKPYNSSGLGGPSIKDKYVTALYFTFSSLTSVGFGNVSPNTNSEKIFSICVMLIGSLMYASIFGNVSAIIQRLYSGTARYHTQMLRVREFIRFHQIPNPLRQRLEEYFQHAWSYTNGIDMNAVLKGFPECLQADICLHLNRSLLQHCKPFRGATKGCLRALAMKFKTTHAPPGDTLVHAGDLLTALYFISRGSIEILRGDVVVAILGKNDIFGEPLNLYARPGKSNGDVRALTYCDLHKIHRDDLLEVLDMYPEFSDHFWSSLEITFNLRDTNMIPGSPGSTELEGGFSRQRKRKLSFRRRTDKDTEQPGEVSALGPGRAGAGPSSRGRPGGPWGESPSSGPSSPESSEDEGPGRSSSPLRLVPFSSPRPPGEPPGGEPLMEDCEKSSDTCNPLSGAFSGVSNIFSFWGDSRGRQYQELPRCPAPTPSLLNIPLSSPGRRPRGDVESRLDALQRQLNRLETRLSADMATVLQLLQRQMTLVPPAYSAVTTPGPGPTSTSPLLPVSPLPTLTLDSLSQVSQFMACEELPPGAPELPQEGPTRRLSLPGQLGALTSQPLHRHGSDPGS
Sequence of hERG (KCNH2) (Q12809 whole entry): as above

Compound | IC50 [1] [nM] | hepatocyte CLint at 1 µM [2] [µL/min/1e6 cells] | logD [3] | IC50 [5] [nM] | IC50 [6] [nM] | Papp A→B [7] [×10⁻⁶ cm/s] | solubility at 24 h [8] [µM] | fpIC50 [9] | IC50 [10] [nM] | Stability [11] [%] | half-life [16] [h] | fraction unbound [17] | Vd [18] [L/kg] | clearance [19] [mL/min/kg] | fraction unbound [20] | bioavailability [21] [%] | other results
Cc1nn(C)cc1NC(=O)[C@@H]1CCCC[C@H]1C(=O)c1ccc(-c2cc[nH]n2)cc1 (racemic) | 79.4 | < 4 | 2.6 | 501 | > 12600 | 26 | 92 (≈ 36 µg/mL) |  |  |  |  |  |  |  |  |  | IC50 [4]: > 20000 nM
COc1cc(NC(=O)[C@@H]2CCCC[C@H]2C(=O)c2ccc(-c3cc[nH]n3)cc2)ncn1 | 15.8 | 22 | 3.9 | 15.8 | 12600 | 69 | 22 (≈ 8.92 µg/mL) | 9.3 | 5010 |  |  |  |  |  |  |  | 
Cn1cc(NC(=O)[C@@H]2C[C@@H]3C[C@@H]3C[C@H]2C(=O)c2ccc(-c3cc[nH]n3)cc2)c(C(F)(F)F)n1 | 12.6 | 13 | 3.7 | 25.1 |  | 57 | 27 (≈ 12.4 µg/mL) | 9 |  | 76 |  |  |  |  |  |  | IC50 [12]: 3980 nM
Cc1cc(-c2ccc3c([C@@H]4C[C@H]5C[C@H]5C[C@H]4C(=O)Nc4cn(C)nc4C(N)=O)noc3c2)n[nH]1 | 39.8 | 16 | 3.5 |  |  | 23 | 12 (≈ 5.51 µg/mL) |  |  | 69 |  |  |  |  |  |  | inhibition at 10 µM [13]: 12%; IC50 [12]: 3160 nM; fpIC50 [14]: 8.5; IC50 [15]: 126 nM
Cn1ncc(NC(=O)[C@@H]2C[C@@H]3C[C@@H]3C[C@H]2C(=O)c2ccc(-c3cc[nH]n3)cc2)c1C(F)(F)F | 12.6 | 12 | 3.7 | 50.1 |  | 59 | 63 (≈ 28.8 µg/mL) | 8.5 | 5010 |  | 1.4 | 0.04 | 1.1 | 9.8 | 0.066 | 100 | 
O=C(Nc1cnn2cccnc12)[C@@H]1CCCC[C@H]1C(=O)c1ccc(-c2cc[nH]n2)cc1 | 31.6 | 5 | 2.9 | 39.8 | > 31600 | 12 | 60 (≈ 24.9 µg/mL) | 8.4 |  |  |  |  |  |  |  |  | IC50 [4]: > 20000 nM
Cc1nn(C)cc1NC(=O)[C@@H]1CCCC[C@H]1C(=O)c1ccc(-c2cc[nH]n2)cc1F (racemic) | 126 | 14 | 2.9 | 63.1 | > 12600 | 34 | 500 (≈ 205 µg/mL) | 8 |  |  | 1.2 | 0.11 | 1.1 | 13.3 | 0.14 | 85 | IC50 [4]: > 20000 nM
Cc1cc(-c2ccc(C(=O)[C@@H]3CCCC[C@H]3C(=O)Nc3cn(C)nc3C(N)=O)c(F)c2)[nH]n1 |  | 18 | 3.5 |  | > 31600 | 17 | 31 (≈ 14 µg/mL) | 8.3 |  |  |  |  |  |  |  |  | IC50 [12]: 6310 nM
Cc1cc(-c2ccc3c([C@@H]4CCCC[C@H]4C(=O)Nc4cn(C)nc4C(N)=O)noc3c2)n[nH]1 | 79.4 | 13 | 3.4 |  | > 31600 | 7 | 27 (≈ 12.1 µg/mL) |  | 7940 | 68 |  |  |  |  |  |  | fpIC50 [14]: 8.5; IC50 [15]: 63.1 nM
Cn1ncc(NC(=O)[C@@H]2CCCC[C@H]2C(=O)c2ccc(-c3cc[nH]n3)cc2)c1C(F)(F)F | 39.8 | 7 | 3.6 | 50.1 |  | 59 | 80 (≈ 35.6 µg/mL) | 8.4 | 6310 | 83 | 3 | 0.042 | 0.97 | 4.8 | 0.075 | 100 | inhibition at 10 µM [13]: 32%
Cc1cc(-c2ccc(C(=O)[C@@H]3CCCC[C@H]3C(=O)Nc3cn(C)nc3C(N)=O)cc2)n[nH]1 |  | 12 | 3.1 |  | > 31600 | 22 | 60 (≈ 26.1 µg/mL) |  | 10000 | 79 | 1.4 | 0.024 | 0.64 | 5.5 | 0.076 | 40 | 
Cc1cc(-c2ccc(C(=O)[C@@H]3CCCC[C@H]3C(=O)Nc3cn(C)nc3C#N)cc2)n[nH]1 |  | 6 | 3.5 |  |  | 27 | 25 (≈ 10.4 µg/mL) | 8.5 | 7940 |  |  |  |  |  |  |  | inhibition at 10 µM [13]: 23%; Activity [22]: Non-Toxic
CC(C)(CNC(=O)[C@@H]1CCCC[C@H]1C(=O)c1ccc(-c2cc[nH]n2)cc1)S(C)(=O)=O | 63.1 |  | 2.1 |  |  |  |  |  |  |  |  |  |  |  |  |  | fpIC50 [14]: 7.4; IC50 [15]: 126 nM
Cc1cc(-c2ccc(C(=O)[C@@H]3CCCC[C@H]3C(=O)Nc3cn(C)nc3C(F)F)cc2)n[nH]1 | 10 |  | 3.5 | 63.1 |  |  |  | 8.5 |  |  |  |  |  |  |  |  | Activity [22]: Toxic
Cn1cc(NC(=O)[C@@H]2CCCC[C@H]2C(=O)c2ccc(-c3cc[nH]n3)cc2)c(C(F)(F)F)n1 | 25.1 | 12 |  | 50.1 |  |  |  | 8.5 |  | 62 | 1.6 | 0.054 | 1 | 6.8 | 0.063 | 62 | 
